Activity calls are given as the source filed them. No cut-off for these calls is given here.

The test system of one series is HUVEC. The series is described as follows: Growth inhibition of HUVEC cells after 48 hrs by MTT assay. The class given is cell-based. The following applies: Homo sapiens. In general terms: Formazan colour is commonly taken as a measure of viable cells.
Series [1] concerns HeLa. The series is described as follows: Induction apoptosis in human HeLa cells at 10 nM after 24 hrs by Annexin V-based flow cytometry analysis. The class given is functional, cell-based. (In general: A flow cytometer gives signals particle by particle.)
Series [2] relates to HeLa. Kind of series: Induction apoptosis in human HeLa cells assessed as caspase -3 activity at 100 nM after 24 hrs by single-cell immunofluorescence assay. Type of series: functional, cell-based.
Series [3] can be described thus: Growth inhibition of human HSMC cells after 48 hrs by MTT assay. The class given is cell-based.
The test system of series [4] is HeLa. The series is described as follows: Induction apoptosis in human HeLa cells at 20 nM after 24 hrs by Annexin V-based flow cytometry analysis. The class given is functional, cell-based.
In a further series the test system is A549. The series is described as follows: Antiproliferative activity against human A549 cells assessed as growth inhibition after 48 hrs by MTT assay. The following applies: A549, 48 h.
Another series relates to HT-29. The series is described as follows: Antiproliferative activity against human HT-29 cells assessed as growth inhibition after 48 hrs by MTT assay. Type of series: functional, cell-based. The following applies: HT-29, 48 h.
Series [5] is described as follows: Growth inhibition of potorous tridactylus PtK2 cells after 48 hrs by MTT assay. The class given is cell-based. The following applies: PtK2, 48 h.
Series [6] concerns HeLa. The series is described as follows: Induction of mitotic arrest in human HeLa cells assessed as accumulation at G2/M phase at 2 to 20 nM after 24 hrs by flow cytometry analysis relative to control. The class given is functional, cell-based.
The test system of series [7] is HeLa. Kind of series: Induction apoptosis in human HeLa cells at 20 nM after 24 hrs by Annexin V-based flow cytometry analysis.
The subject of series [8] is HeLa. Kind of series: Cell cycle arrest in human HeLa cells assessed as accumulation at G2/M phase at 20 nM after 24 hrs by propidium iodide staining based flow cytometry analysis (reference value: 0.10 %). Type of series: functional.
The subject of another series is A10. Kind of series: Growth inhibition of rat A10 cells after 48 hrs by MTT assay. The following applies: A10, 48 h. Type of series: cell-based.
The next series concerns OVCAR-8. The series is described as follows: cells. The following applies: Homo sapiens, OVCAR-8, 96 h.
Series [9] concerns Mus musculus. Kind of series: Oral bioavailability in nude CD-1 mouse at 15 mg/kg by UPLC analysis. The class given is ADME, organism-based. The note with it: in vivo. In outline:
(§1)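 Male nude CD-1 mice, 4 weeks old; single iv rapid bolus 5 mg/kg in 3% DMSO + 30% PEG400 + 0.9% NaCl, or oral gavage 15 mg/kg in 5% DMSO + 20% PEG400 + water. Blood sampled at multiple times after dosing; plasma proteins precipitated, samples stored at −80 °C, quantified by UPLC-ESI triple-quadrupole MS/MS.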

Series [10] in a line: AUC ( 0 to infinity) in nude CD-1 mouse at 15 mg/kg, po by UPLC analysis. Type of series: ADME, organism-based. The arrangement: time infinity, dose 15 mg/kg, route oral. The note with it: plasma. In outline: as §1
In series [11] the test system is Mus musculus. Kind of series: Volume of distribution at steady state in nude CD-1 mouse at 5 mg/kg, iv and 15 mg/kg, po by UPLC analysis. Type of series: ADME, organism-based. The following applies: in vivo. In outline:
as §1

A short description of series [12]: Tmax in nude CD-1 mouse at 15 mg/kg, po by UPLC analysis. The class given is ADME, organism-based. The note with it: in vivo. The arrangement: dose 15 mg/kg, route oral. A digest of the protocol:
as §1

Series [13] can be described thus: AUC ( 0 to infinity) in nude CD-1 mouse at 5 mg/kg, iv by UPLC analysis. The note with it: plasma. Type of series: ADME, organism-based. The arrangement: time infinity, dose 5 mg/kg, route intravenous. A digest of the protocol: as §1
A short description of series [14]: Cmax in nude CD-1 mouse at 15 mg/kg, po by UPLC analysis. Type of series: ADME, organism-based. The arrangement: dose 15 mg/kg, route oral. The note with it: in vivo. In outline: as §1
Series [15] in a line: Cmax in nude CD-1 mouse at 5 mg/kg, iv by UPLC analysis. Type of series: ADME, organism-based. The note with it: in vivo. The arrangement: dose 5 mg/kg, route intravenous. A digest of the protocol: as §1
The nature of series [16]: Growth inhibition of doxorubicin-resistant human NCI-ADR-RES cells overexpressing P-glycoprotein after 96 hrs. The class given is functional, cell-based.
In a further series the test system is Liver. The series is described as follows: Metabolic stability in mouse liver microsomes assessed as compound remaining after 30 mins by LC-Ms/Ms analysis. The following applies: 0.5 h. Type of series: ADME, Microsome. In outline:
(§2)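 Compound at 1 μM final, in duplicate, preincubated 10 min at 37 °C with liver microsomes (0.5 mg/mL final) in potassium phosphate buffer pH 7.4 with 3 mM MgCl2; started with NADP/glucose-6-phosphate/G6P dehydrogenase. Samples taken 0–30 min, quenched in acetonitrile, quantified by LC-MS/MS; percent remaining at 30 min versus time zero peak area; no-cofactor control included.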
A general note: Liver microsomes are vesicles of endoplasmic reticulum, rich in cytochrome P450 enzymes.

Another series deals with Liver microsomes. Kind of series: Metabolic stability in human liver microsomes assessed as compound remaining after 30 mins by LC-MS/MS analysis. The note with it: 0.5 h. The class given is ADME, Microsome. A digest of the protocol:
as §2

What is called IC50 is the concentration that inhibits the measured activity by half. Take `COc1ccc(/C=C\c2cc(OC)c(OC)c(OC)c2)cc1O` [COMBRETASTATIN A4]: the half-maximal inhibitory concentration (IC50) with HUVEC is 1 nM; in series [3] it was 5 nM; with A549, more than 10000 nM; in the series with HT-29, more than 10000 nM; in series [5], 3 nM; with A10, 1 nM. Moreover, the outcome in the series with HeLa [1], with HeLa [2], in the series on HeLa [4], with HeLa [6] and in the series with HeLa [7] was Active. Moreover, the Activity in the series with HeLa [8] was 80%.
`CC(=O)O[C@H]1C(=O)[C@@]2(C)[C@H]([C@H](OC(=O)c3ccccc3)[C@]3(O)C[C@H](OC(=O)[C@H](O)[C@@H](NC(=O)c4ccccc4)c4ccccc4)C(C)=C1C3(C)C)[C@]1(OC(C)=O)CO[C@@H]1C[C@@H]2O` [PACLITAXEL] showed an IC50 with OVCAR-8 of 2 nM.
The AUC(0-inf) is total exposure, with the tail of the curve extrapolated. Low values mean low exposure, high ones high exposure. The term Tmax denotes the time from dosing to the highest level. In general, Cmax refers to the maximum level reached in the sampled fluid or tissue. The compound `COc1cc(Sc2c(-c3cc[nH]c3)[nH]c3ccccc23)cc(OC)c1OC` came in with a F in the series with Mus musculus [9] of 110%. Moreover, the AUC(0-inf) in series [10] was 9720 ng·h/mL; in [13], 2910 ng·h/mL. Also, the Vdss with Mus musculus [11] was 1.59 L/kg. In addition, the Tmax in series [12] was 2 h. Besides, the Cmax in series [14] was determined as 1340 ng/mL; in [15], 35.7 ng/mL.
Regarding `CCC1=C[C@@H]2CN(C1)Cc1c([nH]c3ccccc13)[C@@](C(=O)OC)(c1cc3c(cc1OC)N(C)[C@H]1[C@@](O)(C(=O)OC)[C@H](OC(C)=O)[C@]4(CC)C=CCN5CC[C@]31[C@@H]54)C2` [VINORELBINE], half-maximal inhibition in series [16] (IC50) was put at 5000 nM.
For `CCOc1ccc2ccc(=O)oc2c1` [ETHOXYCOUMARIN], the Stability was 0.07% in the series on Liver and 6.6% in the series with Liver microsomes.
As to `CC[C@]1(O)C[C@@H]2CN(CCc3c([nH]c4ccccc34)[C@@](C(=O)OC)(c3cc4c(cc3OC)N(C)[C@H]3[C@@](O)(C(=O)OC)[C@H](OC(C)=O)[C@]5(CC)C=CCN6CC[C@]43[C@@H]65)C2)C1` [VINBLASTINE], the result with HeLa [1], with HeLa [2], with HeLa [4], in the series on HeLa [6] and with HeLa [7] was Active. The Activity in the series with HeLa [8] was found to be 80%. Also, the IC50 in the series on OVCAR-8 stood at 15 nM.

Values taken from ChEMBL document CHEMBL1938276, “Design and synthesis of 2-heterocyclyl-3-arylthio-1H-indoles as potent tubulin polymerization and cell growth inhibitors with improved metabolic stability” (J Med Chem, 2011).
